From ChEMBL document CHEMBL1154428, “Cloning, nucleotide sequencing, and analysis of the AcrAB-TolC efflux pump of Enterobacter cloacae and determination of its involvement in antibiotic resistance in a clinical isolate” (2007) come the findings set out here.

≈ marks a conversion by molar mass, not a printed value. Where only a bound is given, the exact number is not on record here.

In assay [1] the test system is Enterobacter cloacae. The experiment in a line: Antibacterial activity against drug-resistant Enterobacter cloacae EcDC64 isolate expressing AcrAB-TolC efflux pump by broth microdilution method. In kind it is functional. The gist of the method: (§1)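 Broth microdilution MICs for detergents and dyes (SDS, sodium cholate, sodium deoxycholate, acriflavine, ethidium bromide, Triton X-100, crystal violet). E. cloacae inoculum 5 × 10^5 CFU/ml, incubated 16 to 20 h at 37°C. The MIC was the lowest concentration giving complete growth inhibition. The acrA knockout carries a kanamycin-resistance insertion made by Red-mediated recombination.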

Assay [2] concerns Enterobacter cloacae. As to the kind of experiment: Antibacterial activity against drug-resistant AcrAB-TolC efflux pump deficient Enterobacter cloacae EcdeltaacrA isolate by broth microdilution method. The class given is functional. The gist of the method: as §1
For orientation: In broth dilution the organism is exposed to a series of concentrations in liquid medium.

Assay [3] concerns Enterobacter cloacae. The experiment in a line: Antibacterial activity against drug-resistant AcrAB-TolC efflux pump deficient Enterobacter cloacae EcdeltaacrA isolate expressing pAP2 plasmid containing Enterobacter cloacae acrA gene by broth microdilution method. In kind it is functional. The gist of the method:
as §1

For assay [4], the system named is Enterobacter cloacae. The experiment in a line: Antibacterial activity against drug-resistant AcrAB-TolC efflux pump deficient Enterobacter cloacae EcdeltaacrA isolate expressing pACYC184 plasmid by broth microdilution method. The class given is functional. The gist of the method: as §1
Assay [5] relates to Enterobacter cloacae. The experiment in a line: Antibacterial activity against drug-resistant Enterobacter cloacae EcDC64 isolate expressing pBGS18 plasmid by broth microdilution method.
The subject of assay [6] is Enterobacter cloacae. As to the kind of experiment: Antibacterial activity against drug-resistant Enterobacter cloacae EcDC64 isolate expressing pAP3 plasmid containing Enterobacter aerogenes acrR gene by broth microdilution method.
The subject of assay [7] is Enterobacter cloacae. The experiment in a line: Antibacterial activity against drug-resistant Enterobacter cloacae EcDC64 isolate expressing pAP1 containing Escherichia coli ampD by Etest. In kind it is functional.
Assay [8] has as its system Enterobacter cloacae. The experiment in a line: Antibacterial activity against drug-resistant Enterobacter cloacae EcDC64 isolate expressing AcrAB-TolC efflux pump by Etest. In kind it is functional.
The subject of assay [9] is Enterobacter cloacae. As to the kind of experiment: Antibacterial activity against drug-resistant Enterobacter cloacae EcDC64 isolate expressing AcrAB-TolC efflux pump in presence of 20 ug/ml efflux pump inhibitor Phe-Arg-beta-naphthylamide by Etest.
Assay [10] relates to Enterobacter cloacae. The experiment in a line: Antibacterial activity against drug-resistant AcrAB-TolC efflux pump deficient Enterobacter cloacae EcdeltaacrA isolate by Etest. The class given is functional.
The test system of assay [11] is Enterobacter cloacae. As to the kind of experiment: Antibacterial activity against drug-resistant AcrAB-TolC efflux pump deficient Enterobacter cloacae EcdeltaacrA isolate in presence of 20 ug/ml efflux pump inhibitor Phe-Arg-beta-naphthylamide by Etest. In kind it is functional.
In assay [12] the test system is Enterobacter cloacae. As to the kind of experiment: Antibacterial activity against drug-resistant AcrAB-TolC efflux pump deficient Enterobacter cloacae EcdeltaacrA isolate expressing pAP2 plasmid containing Enterobacter cloacae acrA gene by Etest. In kind it is functional.
Assay [13] concerns Enterobacter cloacae. The experiment in a line: Antibacterial activity against drug-resistant AcrAB-TolC efflux pump deficient Enterobacter cloacae EcdeltaacrA isolate expressing pACYC184 plasmid by Etest. The class given is functional.
In assay [14] the test system is Enterobacter cloacae. As to the kind of experiment: Antibacterial activity against drug-resistant AcrAB-TolC efflux pump deficient Enterobacter cloacae EcdeltaacrA isolate expressing pAP3 plasmid containing Enterobacter aerogenes acrR gene by Etest. In kind it is functional.
For assay [15], the system named is Enterobacter cloacae. The experiment in a line: Antibacterial activity against drug-resistant AcrAB-TolC efflux pump deficient Enterobacter cloacae EcdeltaacrA isolate expressing pBGS18 plasmid by Etest. The class given is functional.
The test system of assay [16] is Enterobacter cloacae. To be noted: EcDC64.
For assay [17], the system named is Enterobacter cloacae.
Assay [18] concerns Enterobacter cloacae. This is another data set of the same source.
For assay [19], the system named is Enterobacter cloacae. The source holds these as a separate data set.
Assay [20] has as its system Enterobacter cloacae. This is another data set of the same source.
Assay [21] deals with Enterobacter cloacae. This is another data set of the same source.
Assay [22] deals with Enterobacter cloacae. The source holds these as a separate data set.
Assay [23] deals with Enterobacter cloacae. As to the kind of experiment: Antibacterial activity against drug-resistant Enterobacter cloacae EcDC64 isolate expressing AcrAB-TolC efflux pump by standard disk diffusion method. In kind it is functional. The gist of the method: (§2)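 Standard disk diffusion on Mueller-Hinton agar with telithromycin, fusidic acid, novobiocin, nalidixic acid, rifampin and norfloxacin disks. The read-out is the inhibition zone diameter in mm. The acrA-deleted strain was complemented with acrA on pAP-2, and pACYC184 served as the empty vector.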
In general terms: A growth-free zone around the sample is the usual read-out of agar diffusion tests.

The test system of assay [24] is Enterobacter cloacae. As to the kind of experiment: Antibacterial activity against drug-resistant Enterobacter cloacae EcDC64 isolate expressing AcrAB-TolC efflux pump in presence of 20 ug/ml efflux pump inhibitor Phe-Arg-beta-naphthylamide by standard disk diffusion method. In kind it is functional. The gist of the method: as §2
Assay [25] has as its system Enterobacter cloacae. The experiment in a line: Antibacterial activity against drug-resistant AcrAB-TolC efflux pump deficient Enterobacter cloacae EcdeltaacrA isolate by standard disk diffusion method. In kind it is functional. The gist of the method: as §2
For assay [26], the system named is Enterobacter cloacae. As to the kind of experiment: Antibacterial activity against drug-resistant AcrAB-TolC efflux pump deficient Enterobacter cloacae EcdeltaacrA isolate in presence of 20 ug/ml efflux pump inhibitor Phe-Arg-beta-naphthylamide by standard disk diffusion method. In kind it is functional. The gist of the method:
as §2

Assay [27] concerns Enterobacter cloacae. As to the kind of experiment: Antibacterial activity against drug-resistant AcrAB-TolC efflux pump deficient Enterobacter cloacae EcdeltaacrA isolate expressing pAP2 plasmid containing Enterobacter cloacae acrA gene by standard disk diffusion method. The class given is functional. The gist of the method:
as §2

In assay [28] the test system is Enterobacter cloacae. The experiment in a line: Antibacterial activity against drug-resistant AcrAB-TolC efflux pump deficient Enterobacter cloacae EcdeltaacrA isolate expressing pACYC184 plasmid by standard disk diffusion method. The class given is functional. The gist of the method:
as §2

Assay [29] concerns Enterobacter cloacae. The experiment in a line: Antibacterial activity against drug-resistant Enterobacter cloacae EcDC64 isolate expressing pBGS18 plasmid by standard disk diffusion method.
Assay [30] deals with Enterobacter cloacae. The experiment in a line: Antibacterial activity against drug-resistant Enterobacter cloacae EcDC64 isolate expressing pAP3 plasmid containing Enterobacter aerogenes acrR gene by standard disk diffusion method.

As a reminder, the MIC is the least concentration at which growth counts as inhibited. Take `CC[n+]1c(-c2ccccc2)c2cc(N)ccc2c2ccc(N)cc21.[Br-]` [HOMIDIUM BROMIDE]: the MIC against Enterobacter cloacae [1] is 2050 µg/mL; against Enterobacter cloacae [2], 128 µg/mL; against Enterobacter cloacae [3], 1020 µg/mL; in the assay with Enterobacter cloacae [4], 64 µg/mL; against Enterobacter cloacae [5] it was 2050 µg/mL; against Enterobacter cloacae [6], 256 µg/mL.

Take `CN(C)c1ccc(C(=C2C=CC(=[N+](C)C)C=C2)c2ccc(N(C)C)cc2)cc1.[Cl-]` [GENTIAN VIOLET]: the MIC against Enterobacter cloacae [1] was determined as 4100 µg/mL; with Enterobacter cloacae [2], 512 µg/mL; against Enterobacter cloacae [3] it was 1020 µg/mL; with Enterobacter cloacae [4], 256 µg/mL; in the assay with Enterobacter cloacae [5] it was 4100 µg/mL; against Enterobacter cloacae [6] it was 1020 µg/mL.

Turning to `CCCCCCCCCCCCOS(=O)(=O)[O-].[Na+]` [SODIUM LAURYL SULFATE], the minimal inhibitory concentration (MIC) in the assay with Enterobacter cloacae [1] was determined as 8190 µg/mL; with Enterobacter cloacae [2] it was 256 µg/mL; against Enterobacter cloacae [3], 4100 µg/mL; with Enterobacter cloacae [4] it was 128 µg/mL; with Enterobacter cloacae [5], 8190 µg/mL; against Enterobacter cloacae [6] it was 1020 µg/mL.

Consider `C[C@@H](O)[C@H]1C(=O)N2C(C(=O)O)=C(S[C@@H]3CN[C@H](C(=O)N(C)C)C3)[C@H](C)[C@H]12` [MEROPENEM], for which the MIC with Enterobacter cloacae [7] is 0.75 µg/mL (≈ 1.96 µM); with Enterobacter cloacae [8] it was over 32 µg/mL; with Enterobacter cloacae [9], 32 µg/mL; with Enterobacter cloacae [10], 24 µg/mL (≈ 62.6 µM); in the assay with Enterobacter cloacae [11], 1 µg/mL; in the assay on Enterobacter cloacae [12], over 32 µg/mL. Besides, the MIC with Enterobacter cloacae [13] is over 32 µg/mL; with Enterobacter cloacae [14], 24 µg/mL (≈ 62.6 µM); against Enterobacter cloacae [15] it was over 32 µg/mL.

Consider GENTAMICIN, for which the MIC against Enterobacter cloacae [16] turned out to be 1.5 µg/mL; against Enterobacter cloacae [17] it was 0.125 µg/mL; in the assay with Enterobacter cloacae [18] it was 0.094 µg/mL; in the assay with Enterobacter cloacae [19] it was 1 µg/mL; against Enterobacter cloacae [20], 0.125 µg/mL; in the assay on Enterobacter cloacae [21], 0.25 µg/mL. This compound gave a minimum inhibitory concentration (MIC) in the assay with Enterobacter cloacae [22] of 1 µg/mL.

For `CCn1cc(C(=O)O)c(=O)c2cc(F)c(N3CCNCC3)cc21` [NORFLOXACIN], the “inhibition zone (IZ)” value in the assay on Enterobacter cloacae [23] stood at 26 mm; with Enterobacter cloacae [24], 40 mm; in the assay with Enterobacter cloacae [25], 40 mm; in the assay with Enterobacter cloacae [26], 42 mm; with Enterobacter cloacae [27], 24 mm; in the assay with Enterobacter cloacae [28] it was 38 mm. Besides, the “inhibition zone (IZ)” value with Enterobacter cloacae [29] is given as 27 mm; with Enterobacter cloacae [30], 35 mm.

Turning to `CO[C@H]1/C=C/O[C@@]2(C)Oc3c(C)c(O)c4c(O)c(c(/C=N/N5CCN(C)CC5)c(O)c4c3C2=O)NC(=O)/C(C)=C\C=C\[C@H](C)[C@H](O)[C@@H](C)[C@@H](O)[C@@H](C)[C@H](OC(C)=O)[C@@H]1C` [RIFAMPIN], the “inhibition zone (IZ)” value with Enterobacter cloacae [23] is reported as 0 mm; in the assay on Enterobacter cloacae [24] it was 26 mm; with Enterobacter cloacae [25], 13 mm; in the assay with Enterobacter cloacae [26] it was 28 mm; in the assay with Enterobacter cloacae [27] it was 0 mm; with Enterobacter cloacae [28], 8 mm. Also, the “inhibition zone (IZ)” value with Enterobacter cloacae [29] and in the assay with Enterobacter cloacae [30] was 10 mm in each case.

As for `C[n+]1c2cc(N)ccc2cc2ccc(N)cc21.[Cl-]` [EUFLAVINE], the MIC was 128 µg/mL against Enterobacter cloacae [1]; 16 µg/mL in the assay on Enterobacter cloacae [2]; 64 µg/mL against Enterobacter cloacae [3]; 16 µg/mL against Enterobacter cloacae [4]; 128 µg/mL with Enterobacter cloacae [5]; 32 µg/mL in the assay on Enterobacter cloacae [6].

For the compound `C[C@@H](O)[C@H]1C(=O)N2C(C(=O)O)=C(SCCNC=N)C[C@H]12` [IMIPENEM ANHYDROUS], the minimal inhibitory concentration (MIC) is 2 µg/mL (≈ 6.68 µM) against Enterobacter cloacae [7]; over 32 µg/mL against Enterobacter cloacae [8]; 32 µg/mL with Enterobacter cloacae [9]; 24 µg/mL (≈ 80.2 µM) in the assay on Enterobacter cloacae [10]; 6 µg/mL in the assay on Enterobacter cloacae [11]; over 32 µg/mL with Enterobacter cloacae [12]. Also, the MIC was over 32 µg/mL in the assay on Enterobacter cloacae [13], 24 µg/mL (≈ 80.2 µM) with Enterobacter cloacae [14] and over 32 µg/mL with Enterobacter cloacae [15].

For `CO[C@@H]1[C@@H](OC(N)=O)[C@@H](O)[C@H](Oc2ccc3c(O)c(NC(=O)c4ccc(O)c(CC=C(C)C)c4)c(=O)oc3c2C)OC1(C)C` [NOVOBIOCIN], the “inhibition zone (IZ)” value in the assay on Enterobacter cloacae [23] is given as 0 mm; in the assay on Enterobacter cloacae [24] it was 20 mm; in the assay on Enterobacter cloacae [25], 16 mm; with Enterobacter cloacae [26], 22 mm; in the assay on Enterobacter cloacae [27] it was 0 mm; in the assay with Enterobacter cloacae [28], 14 mm. The “inhibition zone (IZ)” value with Enterobacter cloacae [29] and with Enterobacter cloacae [30] was 0 mm in each case.
